Structures are written as SMILES. Calls of active or inactive are those of the source. No cut-off for these calls is given here.

The subject of experiment [1] is PC-3. The experiment in a line: Cytotoxicity against human PC3 cells assessed as reduction in cell viability at 5 uM after 24 to 48 hrs by resazurin-based prestoblue assay. Type of experiment: functional. In a few lines:
(§1)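 PC3 human prostate cancer cells (express LPA1 receptor) seeded at 5,000/well, cultured 24 and 48 h, then treated with LPE analogues at 5, 10, 25 or 50 μM for 24 or 48 h. Viability read with resazurin-based PrestoBlue reagent and expressed as % of untreated control (100%). Means ± SD of at least three independent experiments; P < 0.05 versus control.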
(Alamar Blue is a resazurin reagent that responds to reducing activity.)

A short description of experiment [2]: (§2) Cytotoxicity against human PC3 cells assessed as reduction in cell viability at 25 uM after 48 hrs by resazurin-based prestoblue assay. Type of experiment: functional, PC-3. An outline of the steps: as §1
Experiment [3] can be described thus: (§3) Cytotoxicity against human PC3 cells assessed as reduction in cell viability at 50 uM after 48 hrs by resazurin-based prestoblue assay. Type of experiment: functional, PC-3. An outline of the steps:
as §1

Experiment [4] deals with PC-3. The experiment in a line: Cytotoxicity against human PC3 cells assessed as reduction in cell viability at 10 uM after 24 to 48 hrs by resazurin-based prestoblue assay. Type of experiment: functional. In a few lines: as §1
The test system of experiment [5] is PC-3. The experiment in a line: (§4) Cytotoxicity against human PC3 cells assessed as reduction in cell viability at 10 uM after 48 hrs by resazurin-based prestoblue assay. Type of experiment: functional. An outline of the steps:
as §1

Experiment [6] relates to PC-3. The experiment is described as §2. Type of experiment: functional. An outline of the steps: as §1
In experiment [7] the test system is PC-3. The description is as §3. Type of experiment: functional. In a few lines: as §1
Experiment [8] has as its system PC-3. The experiment in a line: Cytotoxicity against human PC3 cells assessed as reduction in cell viability at 50 uM after 24 to 48 hrs by resazurin-based prestoblue assay. Type of experiment: functional. An outline of the steps:
as §1

A short description of experiment [9]: as §4. Type of experiment: functional, PC-3. In a few lines:
as §1

Experiment [10] is described as follows: Cytotoxicity against human PC3 cells assessed as reduction in cell viability at 10 uM after 24 hrs by resazurin-based prestoblue assay. Type of experiment: functional, PC-3. An outline of the steps: as §1

With `CCCCCCCCCCCCCCCC(=O)OCC(COP(=O)(S)OCCN)OC` (configuration not stated), the outcome with PC-3 [1] and with PC-3 [4] was inactive. Also, the Activity in experiment [2] is 79.1%; in [3] it was 70%.

Regarding `CCCCCCCCCCCCCC(=O)OCC(COP(=O)(S)OCCN)OC` (mixture of isomers), the outcome in the experiment with PC-3 [1] and with PC-3 [4] was inactive. Also, the Activity is 59.8% in experiment [2] and 43.8% in experiment [3].

In the case of `CCCCCCCC/C=C\CCCCCCCC(=O)OCC(COP(=O)(O)OCCN)OC` (mixture of isomers), the result in the experiment with PC-3 [1] and with PC-3 [4] was inactive. The result in the experiment on PC-3 [5], with PC-3 [6] and in the experiment with PC-3 [7] was Active.

For `CCCCCCCC/C=C\CCCCCCCC(=O)OCC(COP(=O)(S)OCCN)OC` (mixture of isomers), the result in the experiment with PC-3 [1], in the experiment on PC-3 [8] and with PC-3 [4] was inactive.

Take `CCCCCCCCCCCCCCCCCC(=O)OCC(COP(=O)(S)OCCN)OC` (mixture of isomers): the outcome with PC-3 [1], with PC-3 [8] and in the experiment on PC-3 [4] was inactive.

Turning to `CCCCCCCCCCCCCCCC(=O)OCC(COP(=O)(O)OCCN)OC` (racemic), the result in the experiment with PC-3 [1] was inactive. The values for the Activity in experiment [9], in experiment [2] and in [3] were 78.8%, 49.5% and 24.9%, respectively.

Take `CCCCCCCCCCCCCC(=O)OCC(COP(=O)(O)OCCN)OC` (racemic): the Activity in experiment [10] was 68.2%; in experiment [9], 59.8%; in experiment [2] it was 22.7%; in [3], 6.3%.

With `CCCCCCCCCCCCCCCCCC(=O)OCC(COP(=O)(O)OCCN)OC` (racemic), the outcome in the experiment on PC-3 [1] and in the experiment with PC-3 [4] was inactive. Further, the outcome in the experiment on PC-3 [5], with PC-3 [6] and with PC-3 [7] was Active.

Source of the values: ChEMBL document CHEMBL3822448, “The chemical synthesis and preliminary biological studies of phosphodiester and phosphorothioate analogues of 2-methoxy-lysophosphatidylethanolamine” (2016).
